Test results published in the RNAGym collection of RNA variant scans (doi:10.1038/nmeth.2970).

B1: NELF-E aptamer (parent)
chain: CCCAACGACUGCCGAGCGAGAUUACGCUUGAGCGCCCCACUGAGGAUGCCCACGGGCGAUUGGGGCACGG

Variants of: B1
Assay: HiTS-RAP
Conditions: with NELF-E (Drosophila)
Outline: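 Aptamer DNA templates bearing a T7 promoter and a ter site were sequenced on an Illumina GAIIx flowcell. T7 RNA polymerase then transcribed them in situ, and GST-Tus halted transcription over 30 minutes at 37°C. After a 30-minute room-temperature equilibration with NELF-E-mOrange at 0.064 to 1000 nM in HEPES binding buffer, clusters were imaged, using only the first binding curve. Intensities normalised to sequencing intensity were averaged per sequence and fitted with weighted Hill fits to give Kd, retaining only fits whose variance stayed under 1,000,000.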
For U22G G26A, the Kd was 5.64 nM. U22G C50U showed a Kd of 12.9 nM. Variant A4U A31G has a Kd of 6.99 nM. Work on A5U U23G yielded a Kd of 6.01 nM. A8U G30A was tested, and the Kd was 5.46 nM. G54U G56U gave a Kd of 5.48 nM. Work on C6U yielded a Kd of 5.29 nM. With G14U G55U the Kd was 9.69 nM. A52U C66U showed a Kd of 15.1 nM. G54C showed a Kd of 10.6 nM. C9G G11A showed a Kd of 6.35 nM. G14U G18U was tested, and the Kd was 7.17 nM. G7U G16U showed a Kd of 7.06 nM. Work on U10G C12U yielded a Kd of 4.41 nM. C25G G26U showed a Kd of 5.3 nM. U10G U29A showed a Kd of 4.58 nM. A5U U28G showed a Kd of 7.17 nM. In the case of G16U A31G, the Kd is reported as 8.32 nM. Variant A19G G20U has a Kd of 6.34 nM. U10G G62C gave a Kd of 67.3 nM. With U10G C38A the Kd was 39.8 nM. A4U C25U was tested, and the Kd was 4.95 nM. C13G G54U was tested, and the Kd was 7.78 nM. C9G U28G showed a Kd of 6.8 nM. Variant A8U G14A has a Kd of 7.4 nM. In the case of C12U C13U, the Kd is reported as 3.39 nM. Variant C13G G63U has a Kd of 7.98 nM. For A31G A67U, the Kd was 10.7 nM. G56C showed a Kd of 37.4 nM. For C6U G7U, the Kd was 6.71 nM. Work on A8U G65A yielded a Kd of 5.1 nM. A8G U61A showed a Kd of 29.3 nM. Variant A5C U10G has a Kd of 6.68 nM. A4C U29G was tested, and the Kd was 7.86 nM. In the case of U10C A67U, the Kd is reported as 5.45 nM. In the case of U22G U23C, the Kd is reported as 4.62 nM. In the case of A52C, the Kd is reported as 5.64 nM. For A52G, the Kd was 4.24 nM. For A19G G63U, the Kd was 14.8 nM. In the case of C6G G16U, the Kd is reported as 6.81 nM. A4U U29A showed a Kd of 4.29 nM. For G14A U22C, the Kd was 5.13 nM. In the case of A8G U29C, the Kd is reported as 5.69 nM. For A31G U41G, the Kd was 6.51 nM. U41G A67G showed a Kd of 6.35 nM. For A8U U29A, the Kd was 4.61 nM. Work on U41G G48A yielded a Kd of 7.62 nM. With A4U G34A the Kd was 6.2 nM. Work on A19G A46G yielded a Kd of 20.6 nM. A4G G63U showed a Kd of 11.1 nM. G14U G20A gave a Kd of 6.93 nM. G11U A39G gave a Kd of 11.4 nM. Variant A5G C33U has a Kd of 6.71 nM. With A24G C38U the Kd was 8.33 nM. With G7A U10G the Kd was 5.66 nM. Work on U23A yielded a Kd of 5.15 nM. U10A A67U was tested, and the Kd was 9.22 nM. C9G C50U gave a Kd of 13.5 nM. In the case of A8G G30A, the Kd is reported as 4.89 nM. With A5G A43U the Kd was 33.6 nM. Variant C12G G26A has a Kd of 4.12 nM. Work on G7U A43U yielded a Kd of 84.5 nM. With U10A U29C the Kd was 5.24 nM. Work on C6G A8G yielded a Kd of 5.5 nM. For C6U A8G, the Kd was 6.02 nM. Variant U23G G63U has a Kd of 12.9 nM. G11A A19G gave a Kd of 6.92 nM. With U10G A31G the Kd was 6.79 nM. For U10G G14A, the Kd was 5.01 nM. U10G C25U gave a Kd of 5.86 nM. With A24G G63A the Kd was 14.3 nM. A24G C36G showed a Kd of 8.51 nM. Variant A8U C50U has a Kd of 10.4 nM. G11U C57U showed a Kd of 6.12 nM. C13G G45U was tested, and the Kd was 6.75 nM. Variant U10G G20U has a Kd of 6.08 nM. With A8G A67U the Kd was 6.63 nM. Work on A8U C40G yielded a Kd of 8.55 nM. For G7C, the Kd was 6.43 nM. Work on A4G U28A yielded a Kd of 4.59 nM. For U23G C33G, the Kd was 8.04 nM. A4U C51U showed a Kd of 7.05 nM. With U22G G64A the Kd was 8.7 nM. A8U U23C gave a Kd of 5.3 nM. In the case of A8U U23G, the Kd is reported as 6.17 nM. With G14U A43G the Kd was 116 nM. G16U G26A was tested, and the Kd was 4.92 nM. A19G A31U gave a Kd of 5.3 nM. Work on U22G U29C yielded a Kd of 5.92 nM. In the case of U22G U29G, the Kd is reported as 5.4 nM. With G7A A39G the Kd was 12.1 nM. For C12G G65U, the Kd was 8.23 nM. Work on U41G A43U yielded a Kd of 26.3 nM. With A31G A39G the Kd was 14.3 nM. A19U A52U gave a Kd of 22.1 nM. Variant U23G C50U has a Kd of 12.6 nM. For C13G C25G, the Kd was 5.76 nM. With G62U G64U the Kd was 5.62 nM. U22G G45A showed a Kd of 74.7 nM. Work on U10C U23G yielded a Kd of 5.12 nM. G14U U29C showed a Kd of 7.48 nM. G7U A15G showed a Kd of 5.56 nM. U22G G62A showed a Kd of 18.2 nM. In the case of U22G G62U, the Kd is reported as 10.4 nM. Work on C12G A52U yielded a Kd of 16.2 nM. For C12G A52G, the Kd was 5.15 nM. With A8U A39U the Kd was 28.6 nM. Work on C6G U61C yielded a Kd of 74.8 nM. Variant U22G U41C has a Kd of 74.5 nM. With C9G A19G the Kd was 5.58 nM. Variant G11U G55A has a Kd of 8.79 nM. For A4U A19G, the Kd was 6.92 nM. With C13U A19G the Kd was 6.42 nM. With C13U U28C the Kd was 6.27 nM. With G16U G65U the Kd was 7.8 nM. Variant C9G C13U has a Kd of 5.15 nM. In the case of U29A C53U, the Kd is reported as 5.35 nM. Variant U10G C50U has a Kd of 14 nM. U22G G65U gave a Kd of 6.22 nM. Variant C6G G45A has a Kd of 91 nM. A4G C6U showed a Kd of 6.08 nM. G65U was tested, and the Kd was 6.03 nM. A4G C51U showed a Kd of 7.58 nM. A5U A43U showed a Kd of 99.1 nM. U23G C38U was tested, and the Kd was 9.73 nM. Variant A5C G16U has a Kd of 8.04 nM. Work on G14U C35U yielded a Kd of 10.1 nM. Work on A24G U60C yielded a Kd of 12.8 nM. G14A G55U showed a Kd of 8.79 nM. U41G G42A was tested, and the Kd was 23.5 nM. C6G A46G was tested, and the Kd was 40.5 nM. U22G A46U was tested, and the Kd was 33 nM. In the case of U29G G64C, the Kd is reported as 5.11 nM. With A5G G11U the Kd was 6.9 nM. With U10G C51U the Kd was 6.95 nM. Variant U23G C53U has a Kd of 4.17 nM. In the case of G14U U22G, the Kd is reported as 6.53 nM. Variant A4G G18A has a Kd of 5.38 nM. C33U showed a Kd of 4.92 nM. U29G G63U gave a Kd of 12.4 nM. For C6G G55A, the Kd was 6.61 nM. Variant G7U U47A has a Kd of 12.9 nM. With U23G C27U the Kd was 4.59 nM. U10G G45U gave a Kd of 7.35 nM. For C36A, the Kd was 8.24 nM. With G18A U23G the Kd was 4.95 nM. A43U showed a Kd of 67 nM. C6U A19G showed a Kd of 6.06 nM. Work on G11A G20U yielded a Kd of 8.59 nM. A4G G44U showed a Kd of 7.66 nM. A4U G55A showed a Kd of 8.55 nM. With C27A the Kd was 4.28 nM. A4U G56A showed a Kd of 10.8 nM. Variant G7U G30A has a Kd of 6.35 nM. Work on U29G C38U yielded a Kd of 8.13 nM. For C13A U22G, the Kd was 5.85 nM. In the case of A31U U41G, the Kd is reported as 7.78 nM. With A46G A67G the Kd was 36.2 nM. For A5G A52U, the Kd was 17 nM. With U10G A67G the Kd was 5.45 nM. In the case of U10G A46U, the Kd is reported as 65.4 nM. Work on C12G A24G yielded a Kd of 5.9 nM. A24G U47G showed a Kd of 7.22 nM. G7U A67U was tested, and the Kd was 9.65 nM. A4U C9U gave a Kd of 5.8 nM. A5U G55A was tested, and the Kd was 7.03 nM. In the case of A4G G56U, the Kd is reported as 6.06 nM.
